This is an account of results in ChEMBL document CHEMBL2311276, “Synthesis of amidine and bis amidine derivatives and their evaluation for anti-inflammatory and anticancer activity” (Eur J Med Chem, 2013).

pIC50: −log10 of the molar value.

Test [1] concerns T47D. The experiment in a line: Cytotoxicity against human T47D cells assessed as growth inhibition at 1 x 10 '-5 M after 24 hrs by MTT assay. The class given is functional. The settings on record: read-out: GI. In a few lines:
(§1)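 MTT screen at a single concentration of 1 × 10⁻⁵ M, 24 h exposure. Seeding was 5 × 10³ cells/well in RPMI-1640 with 2 mM glutamine. Vehicle was 0.1% final DMSO. MTT was added for 4 h at 37 °C, formazan dissolved in DMSO/glycine buffer (pH 10.5), and A570 read. Percent growth inhibition was calculated against vehicle-treated cells; triplicate, mean of three independent experiments.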

Test [2] relates to HepG2. Description: Cytotoxicity against human HepG2 cells assessed as growth inhibition at 1 x 10 '-5 M after 24 hrs by MTT assay. The class given is functional. The following applies: HepG2, 24 h, read-out: GI. In short, it runs like this:
as §1

Test [3] deals with HCT-15. Description: Cytotoxicity against human HCT15 cells assessed as growth inhibition at 1 x 10 '-5 M after 24 hrs by MTT assay. The class given is functional. The settings on record: HCT-15, 24 h, read-out: GI. In a few lines: as §1
(Tetrazolium dyes change colour on reduction, which living cells bring about.)

Test [4] relates to PA-1. Description: Cytotoxicity against human PA1 cells assessed as growth inhibition at 1 x 10 '-5 M after 24 hrs by MTT assay. The class given is functional. The settings on record: PA-1, 24 h, read-out: GI. In short, it runs like this: as §1
Test [5] has as its system NCI-H522. Description: Cytotoxicity against human NCI-H522 cells assessed as growth inhibition at 1 x 10 '-5 M after 24 hrs by MTT assay. Format: functional. The settings on record: NCI-H522, 24 h, read-out: GI. In short, it runs like this:
as §1

In a further test the test system is Rattus norvegicus. Description: Antiinflammatory activity in Charles Foster albino rat assessed as inhibition of carrageenan-induced paw edema at 50 mg/kg, po administered 30 mins before carrageenan challenge measured after 1 to 3 hrs by plethysmometer analysis. The class given is functional. In short, it runs like this:
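Rats of both sexes (120–160 g; pregnant females excluded), five per group, were dosed orally at 50 mg/kg. After 30 min, 0.20 mL of freshly prepared 1% carrageenan in 0.9% NaCl was injected into the plantar aponeurosis of the hind paw. Paw volume was read by water plethysmometer before and 1–3 h later. Percent inhibition was taken against a carrageenan-only control group of five rats.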
For orientation: Carrageenan injected into the paw causes an acute inflammation.

Test [6] relates to HCT-15. The experiment in a line: Cytotoxicity against human HCT15 cells after 24 hrs by MTT assay. Format: functional, cell-based. The following applies: HCT-15, 24 h. In a few lines:
(§2)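 Cell lines came from NCCS Pune and were grown in RPMI-1640 with 2 mM glutamine, pH 7.4. Cells were seeded at 5 × 10³ per well and exposed to serial dilutions in DMSO for 24 h, with 0.1% final DMSO as vehicle control. MTT (5 mg/ml) was added for 4 h at 37 °C. Formazan was dissolved in DMSO plus Sorensen glycine buffer (pH 10.5) and read at 570 nm. IC50 came from % inhibition versus vehicle; triplicate, mean ± SD of three experiments.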

The test system of test [7] is T47D. The experiment in a line: Cytotoxicity against human T47D cells after 24 hrs by MTT assay. The class given is functional, cell-based. In short, it runs like this:
as §2

For test [8], the system named is HepG2. Description: Cytotoxicity against human HepG2 cells after 24 hrs by MTT assay. The class given is functional, cell-based. The settings on record: HepG2, 24 h. In a few lines: as §2
The subject of test [9] is NCI-H522. The experiment in a line: Cytotoxicity against human NCI-H522 cells after 24 hrs by MTT assay. The class given is functional, cell-based. The following applies: NCI-H522, 24 h. In short, it runs like this:
as §2

A further test deals with COS-1. The experiment in a line: Cytotoxicity against african green monkey COS1 cells after 24 hrs by MTT assay. The class given is cell-based. The settings on record: Chlorocebus aethiops, COS-1, 24 h.
In test [10] the test system is PA-1. Description: Cytotoxicity against human PA1 cells after 24 hrs by MTT assay. The class given is functional, cell-based. The following applies: PA-1, 24 h. In short, it runs like this:
as §2

Broadly, the inhibition in vivo is how much of the control response was suppressed. With `N=C(NCc1cccnc1)c1ccncc1`, the inhibition of growth at 10 µM was 22% in the test with T47D [1]; 20% with HepG2 [2]; 22% in the test on HCT-15 [3]; 21% with PA-1 [4]; 7% in the test on NCI-H522 [5]. In addition, the inhibition in vivo at 50 mg/kg in the test with Rattus norvegicus is 0%.

Take `N=C(NCCCCNC(=N)c1ccccn1)c1ccccn1`: the inhibition of growth at 10 µM was determined as 29% with T47D [1]; 26% in the test with HepG2 [2]; 5% in the test on HCT-15 [3]; 27% in the test with PA-1 [4]; 38% in the test with NCI-H522 [5]. Besides, the inhibition in vivo at 50 mg/kg in the test on Rattus norvegicus was found to be 14%.

Usually pIC50 stands for −log10 of the IC50, conventionally taken in molar units. Take `O=c1[nH]cc(F)c(=O)[nH]1` [FLUOROURACIL]: the inhibition of growth at 10 µM was found to be 15% in the test with T47D [1]; 32% in the test on HepG2 [2]; 19% with HCT-15 [3]; 22% in the test with PA-1 [4]; 13% in the test with NCI-H522 [5]. For the same compound, the negative logarithm of the IC50 (pIC50) in the test with HCT-15 [6] is 4.35; in the test on T47D [7], 4.29; in the test on HepG2 [8], 4.52; in the test with NCI-H522 [9], 4.25; with COS-1 it was 3.96; with PA-1 [10] it was 4.40.

For the compound `C[C@@H]1C[C@@H]([C@H](O)CC2CC(=O)NC(=O)C2)C(=O)[C@@H](C)C1` [CYCLOHEXIMIDE], the inhibition of growth at 10 µM amounted to 11% in the test on T47D [1]; 18% in the test with HepG2 [2]; 16% in the test with HCT-15 [3]; 34% in the test with PA-1 [4]; 9% in the test on NCI-H522 [5]. For the same compound, the pIC50 in the test on HCT-15 [6] was 4.27; in the test with T47D [7], 4.19; in the test with HepG2 [8] it was 4.24; in the test on NCI-H522 [9], 4.22; with COS-1 it was 3.89; in the test with PA-1 [10], 4.39.

With `N=C(NCCN1CCOCC1)c1ccncc1`, the inhibition of growth at 10 µM in the test on T47D [1] stood at 12%; with HepG2 [2], 9%; in the test on HCT-15 [3], 17%; in the test on PA-1 [4] it was 43%; with NCI-H522 [5] it was 11%. Further, the inhibition in vivo at 50 mg/kg in the test with Rattus norvegicus worked out at 28%.

As for `N=C(NCCN1CCOCC1)c1ccccn1`, the inhibition of growth at 10 µM turned out to be 21% in the test with T47D [1]; 40% in the test on HepG2 [2]; 12% in the test with HCT-15 [3]; 43% with PA-1 [4]; 31% with NCI-H522 [5]. Besides, the inhibition in vivo at 50 mg/kg with Rattus norvegicus stood at 0%.

Take `N=C(NCc1cccnc1)c1ccccn1`: the inhibition of growth at 10 µM was 23% in the test with T47D [1]; 42% in the test with HepG2 [2]; 23% with HCT-15 [3]; 36% in the test with PA-1 [4]; 9% in the test on NCI-H522 [5]. Also, the inhibition in vivo at 50 mg/kg in the test with Rattus norvegicus was determined as 10%.

On to `N=C(NCCCN1CCN(CCCNC(=N)c2cnccn2)CC1)c1cnccn1`, for which the inhibition of growth at 10 µM in the test on T47D [1] turned out to be 28%; with HepG2 [2], 22%; in the test on HCT-15 [3], 12%; in the test on PA-1 [4], 26%; in the test with NCI-H522 [5] it was 15%. Also, the inhibition in vivo at 50 mg/kg with Rattus norvegicus turned out to be 27%.

As to `N=C(NCCCN1CCN(CCCNC(=N)c2ccncc2)CC1)c1ccncc1`, the inhibition of growth at 10 µM with T47D [1] was 2%; in the test on HepG2 [2], 6%; with HCT-15 [3] it was 9%; in the test with PA-1 [4], 13%; with NCI-H522 [5], 31%. The inhibition in vivo at 50 mg/kg in the test with Rattus norvegicus stood at 31%.

In the case of `N=C(NCc1cccnc1)c1cnccn1`, the inhibition of growth at 10 µM in the test with T47D [1] worked out at 23%; with HepG2 [2], 26%; in the test with HCT-15 [3] it was 3%; in the test on PA-1 [4], 23%; in the test with NCI-H522 [5], 11%. The inhibition in vivo at 50 mg/kg with Rattus norvegicus was determined as 18%.
